Starred links: 1 amine or outer side, 2 acyl side, 3 side chain; linkers in the order of their positions; H or OH if unused. Non-standard residues stand in square brackets, D forms with d. Residues, ends and D or L forms follow the SMILES beside them. X11 = CC(C)CNC(=N)NCCCC[C@H](N[*:1])C(=O)[*:2]; X2 = CCN(C)C(=N)NCCCC[C@H](N[*:1])C(=O)[*:2]; X8 = CCN(CC)C(=N)NCCC[C@H](N[*:1])C(=O)[*:2]; X12 = CCCNC(=N)NCCCC[C@H](N[*:1])C(=O)[*:2]; X3 = CN(C)C(=N)NCCCC[C@H](N[*:1])C(=O)[*:2]; X5 = CCN(CC)C(=N)NCC[C@H](N[*:1])C(=O)[*:2]; X6 = N=C(NCCC[C@H](N[*:1])C(=O)[*:2])N1CCC1; X7 = CCN(C)C(=N)NCC[C@H](N[*:1])C(=O)[*:2]; X9 = N=C(NCC[C@H](N[*:1])C(=O)[*:2])N1CCC1; X10 = CNC(=N)NCCCC[C@H](N[*:1])C(=O)[*:2]; Arg(ω-nPr) = CCCNC(=N)NCCC[C@H](N)C(=O)O; Arg(Me2s) = CN=C(NC)NCCC[C@H](N)C(=O)O; X4 = CNC(=N)NCC[C@H](N[*:1])C(=O)[*:2]; Arg(Et) = CCNC(=N)NCCC[C@H](N)C(=O)O; Agb = N=C(N)NCC[C@H](N)C(=O)O
Columns and labels:
[1] = biological target: T1, Pyroglutamylated RF-amide peptide receptor (Homo sapiens, UniProt Q96P65); experiment: Agonist activity at human QRFPR expressed in CHO cells co-expressing Galpha16 assessed as increase Ca2+ mobilization after 3 mins by Fluo-4 AM-based scanning fluorometery; format: functional, cell-based
T1 sequence (Q96P65 whole entry): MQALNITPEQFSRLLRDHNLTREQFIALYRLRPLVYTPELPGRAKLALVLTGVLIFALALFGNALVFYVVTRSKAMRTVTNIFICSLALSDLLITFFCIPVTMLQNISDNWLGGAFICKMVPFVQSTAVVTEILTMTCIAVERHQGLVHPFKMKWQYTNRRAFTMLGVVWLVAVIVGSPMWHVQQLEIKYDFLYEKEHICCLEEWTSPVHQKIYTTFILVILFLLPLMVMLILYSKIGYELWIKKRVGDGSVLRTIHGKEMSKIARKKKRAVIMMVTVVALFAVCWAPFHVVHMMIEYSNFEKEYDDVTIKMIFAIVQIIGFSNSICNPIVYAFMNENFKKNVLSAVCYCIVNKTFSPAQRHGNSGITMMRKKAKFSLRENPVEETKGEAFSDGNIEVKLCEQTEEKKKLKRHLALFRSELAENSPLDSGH
How it was run: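 CHO-Gα16 cells stably expressing human QRFPR, seeded at 40,000 cells/well 24 h ahead. Loaded 1 h with 2 µM Fluo-4 AM plus 0.01% pluronic acid, washed, then 30 min in HBSS with 2.5 mM probenecid and 5 mM HEPES. Compounds added at final 10^-11 to 10^-5 M; fluorescence recorded 3 min on a scanning fluorometer. EC50 from sigmoidal variable-slope fits, ≥3 experiments in triplicate.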

[2] = biological target: T1, Pyroglutamylated RF-amide peptide receptor; experiment: Antagonist activity at human QRFPR expressed in CHO cells co-expressing Galpha16 assessed as inhibition of 26RFa-induced Ca2+ mobilization preincubated for 15 mins followed by agonist addition measured after 3 mins by Fluo-4 AM-based scanning fluorometery; format: functional, cell-based
How it was run: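 CHO-Gα16-hQRFPR cells loaded 1 h with 2 µM Fluo-4 AM, then incubated 15 min with graded compound. A 10^-7 M final 26RFa pulse was given during recording. Background subtracted, baseline normalized to 100%, peak fluorescence taken per concentration. IC50 from sigmoidal variable-slope fits, ≥3 experiments in triplicate. Maximal effect at 10^-4 M expressed as % inhibition of the 26RFa (10^-7 M) response.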

| Structure (SMILES) | EC50 [1] [µM] | IC50 [2] [µM] |
| --- | --- | --- |
| CCNC(=N)NCCC[C@H](NC(=O)[C@H](Cc1ccccc1)NC(=O)[C@H](CO)NC(=O)[C@H](Cc1ccccc1)NC(=O)CNC(=O)CN)C(=O)N[C@@H](Cc1ccccc1)C(N)=O (H-GGFSF[Arg(Et)]F-NH2) | 1.37 | – |
| C/N=C(/NC)NCCC[C@H](NC(=O)[C@H](Cc1ccccc1)NC(=O)[C@H](CO)NC(=O)[C@H](Cc1ccccc1)NC(=O)CNC(=O)CN)C(=O)N[C@@H](Cc1ccccc1)C(N)=O (H-GGFSF[Arg(Me2s)]F-NH2) | > 100 | > 100 |
| CCCNC(=N)NCCC[C@H](NC(=O)[C@H](Cc1ccccc1)NC(=O)[C@H](CO)NC(=O)[C@H](Cc1ccccc1)NC(=O)CNC(=O)CN)C(=O)N[C@@H](Cc1ccccc1)C(N)=O (H-GGFSF[Arg(ω-nPr)]F-NH2) | 1.4 | – |
| CN(C)C(=N)NCCCC[C@H](NC(=O)[C@H](Cc1ccccc1)NC(=O)[C@H](CO)NC(=O)[C@H](Cc1ccccc1)NC(=O)CNC(=O)CN)C(=O)N[C@@H](Cc1ccccc1)C(N)=O (H-GGFSF[X3]F-NH2) | > 100 | > 100 |
| CNC(=N)NCC[C@H](NC(=O)[C@H](Cc1ccccc1)NC(=O)[C@H](CO)NC(=O)[C@H](Cc1ccccc1)NC(=O)CNC(=O)CN)C(=O)N[C@@H](Cc1ccccc1)C(N)=O (H-GGFSF[X4]F-NH2) | > 100 | > 100 |
| CCCNC(=N)NCCCC[C@H](NC(=O)[C@H](Cc1ccccc1)NC(=O)[C@H](CO)NC(=O)[C@H](Cc1ccccc1)NC(=O)CNC(=O)CN)C(=O)N[C@@H](Cc1ccccc1)C(N)=O (H-GGFSF[X12]F-NH2) | > 100 | > 100 |

Further lines, results first:

| EC50 [1] [µM] | IC50 [2] [µM] | Structure (SMILES) |
| --- | --- | --- |
| > 100 | > 100 | N=C(N)NCC[C@H](NC(=O)[C@H](Cc1ccccc1)NC(=O)[C@H](CO)NC(=O)[C@H](Cc1ccccc1)NC(=O)CNC(=O)CN)C(=O)N[C@@H](Cc1ccccc1)C(N)=O (H-GGFSF[Agb]F-NH2) |
| > 100 | > 100 | CCN(C)C(=N)NCCCC[C@H](NC(=O)[C@H](Cc1ccccc1)NC(=O)[C@H](CO)NC(=O)[C@H](Cc1ccccc1)NC(=O)CNC(=O)CN)C(=O)N[C@@H](Cc1ccccc1)C(N)=O (H-GGFSF[X2]F-NH2) |
| > 100 | > 100 | CCN(CC)C(=N)NCC[C@H](NC(=O)[C@H](Cc1ccccc1)NC(=O)[C@H](CO)NC(=O)[C@H](Cc1ccccc1)NC(=O)CNC(=O)CN)C(=O)N[C@@H](Cc1ccccc1)C(N)=O (H-GGFSF[X5]F-NH2) |
| > 100 | > 100 | N=C(NCCC[C@H](NC(=O)[C@H](Cc1ccccc1)NC(=O)[C@H](CO)NC(=O)[C@H](Cc1ccccc1)NC(=O)CNC(=O)CN)C(=O)N[C@@H](Cc1ccccc1)C(N)=O)N1CCC1 (H-GGFSF[X6]F-NH2) |
| > 100 | > 100 | CCN(C)C(=N)NCC[C@H](NC(=O)[C@H](Cc1ccccc1)NC(=O)[C@H](CO)NC(=O)[C@H](Cc1ccccc1)NC(=O)CNC(=O)CN)C(=O)N[C@@H](Cc1ccccc1)C(N)=O (H-GGFSF[X7]F-NH2) |
| > 100 | > 100 | CCN(CC)C(=N)NCCC[C@H](NC(=O)[C@H](Cc1ccccc1)NC(=O)[C@H](CO)NC(=O)[C@H](Cc1ccccc1)NC(=O)CNC(=O)CN)C(=O)N[C@@H](Cc1ccccc1)C(N)=O (H-GGFSF[X8]F-NH2) |
| > 100 | > 100 | N=C(NCC[C@H](NC(=O)[C@H](Cc1ccccc1)NC(=O)[C@H](CO)NC(=O)[C@H](Cc1ccccc1)NC(=O)CNC(=O)CN)C(=O)N[C@@H](Cc1ccccc1)C(N)=O)N1CCC1 (H-GGFSF[X9]F-NH2) |
| > 100 | > 100 | CNC(=N)NCCCC[C@H](NC(=O)[C@H](Cc1ccccc1)NC(=O)[C@H](CO)NC(=O)[C@H](Cc1ccccc1)NC(=O)CNC(=O)CN)C(=O)N[C@@H](Cc1ccccc1)C(N)=O (H-GGFSF[X10]F-NH2) |
| 2.75 | – | CC(C)CNC(=N)NCCCC[C@H](NC(=O)[C@H](Cc1ccccc1)NC(=O)[C@H](CO)NC(=O)[C@H](Cc1ccccc1)NC(=O)CNC(=O)CN)C(=O)N[C@@H](Cc1ccccc1)C(N)=O (H-GGFSF[X11]F-NH2) |

From ChEMBL document CHEMBL4270668, “Design, Synthesis, Molecular Dynamics Simulation, and Functional Evaluation of a Novel Series of 26RFa Peptide Analogues Containing a Mono- or Polyalkyl Guanidino Arginine Derivative” (J Med Chem, 2018)
